From the RNAGym collection of RNA variant scans (doi:10.1126/science.aae0568)
Fewer inactive variants are shown than the library holds.

B1: tRNA (parent)
chain: GUUCCGUUGGCGUAAUGGUAACGCGUCUCCCUCCUAAGGAGAAGACUGCGGGUUCGAGUCCCGUACGGAACG

Variants of: B1
Experiment: yeast fitness relative to wild type (ratio to wild type); higher = fitter; tRNA-Arg(CCU), competitive growth, 37 C, YPD
In short: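 A pool of Saccharomyces cerevisiae strains, each with a tRNA-Arg(CCU) gene variant at the native genomic locus, was competed in YPD at 37°C for 24 hours across six parallel replicates. The variants had been chemically synthesised at a 3% per-site mutation rate over 69 sites, and gene amplicons before and after competition were read by 100-nucleotide paired-end sequencing. Darwinian fitness relative to wild type rested on changes in genotype frequencies. Genotypes required ≥ 100 starting reads, and estimates < 0.5 were set to 0.5.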

Point of comparison: C5U U35A G44A, yeast fitness 0.558. Against it:
- C5U C31A — higher, 0.688
- G6A A15C A20U A36U G39A — lower, ≤ 0.5
- G6A A14G C24A A36G A45U — lower, ≤ 0.5
- C5U C22G C46A C60G — lower, ≤ 0.5
- G6A A15U A69U A70U — lower, ≤ 0.5
- G6A C11A C49G — lower, ≤ 0.5
- C5U U8C A20G C30A C61A G67U — lower, ≤ 0.5
- C5U G10A A14C — higher, 0.6
- C5U C30G U64A — higher, 0.578
- C5U C24G C62G G68C — lower, ≤ 0.5
- C5U G18A C30A G58A — lower, ≤ 0.5
- C5U U13G C33A A37C — lower, 0.555
- G6A A45C G58A — lower, 0.519
- C5U C11U A15U C31U C49U — lower, ≤ 0.5
- C5U G50C U54C — lower, ≤ 0.5
- C5U C29A G39C G50A G63A A69C — lower, ≤ 0.5
- C5U G17A — higher, 0.929
- C5U U13A A15G A20G C22G C46G G51A — lower, ≤ 0.5
- C5U U47A G68C — lower, 0.534
- C5U A45U C49A — higher, 0.696
- C5U C33G G56C A69U — lower, ≤ 0.5
- C5U C24U G44C — lower, 0.528
- G6A A14U A20C U28C C46U G58A — lower, ≤ 0.5
- C5U C11A A21G G23C — lower, ≤ 0.5
- C5U G6C G39A A45U C46G — higher, 0.626
- G6A A36C A37G G52A — lower, ≤ 0.5
- G6A C11A U26A G52A — lower, ≤ 0.5
- G6A A15U G18C G23C A43G C60U — lower, ≤ 0.5
- C5U C27A C33G A45C G50C G58A — lower, 0.514
- C5U C24U G52U C55A — lower, ≤ 0.5
- G6A A36U A45U — lower, ≤ 0.5
- C5U A21U C29U C30G A70U — lower, 0.543
- C5U G18C C22U G50A U54C — lower, ≤ 0.5
- C5U C31U C61G — lower, 0.549
- C5U A37G C62G G68C — lower, ≤ 0.5
- C5U C55G C66U A69U — lower, ≤ 0.5
- C5U C31G C33U — lower, 0.522
- C5U U7G G9A C31G A36G — lower, ≤ 0.5
- C5U U16C — higher, 0.972
- C5U U16G — higher, 0.809
- C5U C24U G41C A70C — lower, ≤ 0.5
- C5U A21U U32G — lower, ≤ 0.5
- G6A A21C U47A G56A — lower, ≤ 0.5
- C5U G9C C34U C60G — lower, ≤ 0.5
- G6A A14C — higher, 0.674
- G6A A14U — higher, 0.663
- G6A C11A A15G C49G G51C — lower, ≤ 0.5
- C5U U8C A20G C30A C61A — higher, 0.649
- C5U A21G C27U G41A C66A — lower, ≤ 0.5
- C5U C46U G50C C61U — lower, ≤ 0.5
- C5U U35A A45C — higher, 0.602
- C5U C24G A43C A45U G52A — lower, ≤ 0.5
- G6A A14G A42G — lower, 0.549
- C5U A40G G56A A69C — higher, 0.575
- C5U G18A A42C — higher, 0.674
- C5U U7C A40C C66U — lower, ≤ 0.5
- C5U U26C A40U — lower, ≤ 0.5
- G6A A20C C31U C33G — lower, ≤ 0.5
- C5U G44C A69U — higher, 0.815
- C5U A45G — higher, 0.974
- C5U A45U — higher, 1.01
- C5U G68C A69U — lower, ≤ 0.5
- G6A A20U G52C — lower, ≤ 0.5
- C5U G9C A36G — lower, 0.538
- C5U C22U C27U A42G C55A C60A A70U — higher, 0.57
- C5U A42C G67U — higher, 0.69
- C5U C34A G50A U59G C62A — lower, ≤ 0.5
- C5U C30A — higher, 0.889
- C5U C11U G25C A45C C62A A70U — higher, 0.611
- C5U G18A A37C C61U — lower, ≤ 0.5
- G6A A15C C27A A43G — higher, 0.592
- C5U A21G A42C — higher, 0.761
- C5U A21G A42U — higher, 0.908
- C5U C22G C29A A45U G58C — lower, ≤ 0.5
- C5U A21G A42U G58A C66U — higher, 0.706
- C5U C11G C22U C30G G58C C60G — lower, ≤ 0.5
- C5U C22A U32A C60G — lower, ≤ 0.5
- C5U C22A A36U — higher, 0.828
- G6A A36C — lower, 0.53
- C5U G9A U54C C61G — higher, 0.673
- G6A A15U C22A — lower, ≤ 0.5
- C5U C29A C62A — lower, ≤ 0.5
- G6A A14U C61U — lower, ≤ 0.5
- C5U G6A C66U — higher, 0.975
- C5U C22U A37C C55A A69U — lower, ≤ 0.5
- C5U C22G A65G — higher, 0.588
- C5U U28A C34U G41A — lower, ≤ 0.5
- G6A C11G C22G C49A G51A — lower, ≤ 0.5
- C5U C55G C61A — lower, ≤ 0.5
- G6A A20C G39C C60G C61G — lower, ≤ 0.5
- G6A A43G — higher, 0.801
- C5U C31G C49U C61G — lower, ≤ 0.5
- C5U C11A A21G A70G — lower, ≤ 0.5
- C5U G9A G10C G25A C33G G39A — lower, ≤ 0.5
- C5U U19A C30A A42C U64C — lower, ≤ 0.5
- C5U U32A C66U — higher, 0.578
- C5U G23C U26C U32A A42U A65C — lower, ≤ 0.5
- G6A A20C C29A G44C — lower, ≤ 0.5
- C5U G12C A42G C55A C62A — lower, ≤ 0.5
- G6A A69U — higher, 0.916
- G6A A14G C22G U35G A40C A70G — lower, ≤ 0.5
- G6A A43G A65U — higher, 0.604
- C5U G56A C61A — lower, ≤ 0.5
- C5U U19C A21U A37C C61A A65C — lower, ≤ 0.5
- C5U A21U A57U C60A — lower, ≤ 0.5
- C5U C33G — higher, 0.777
- C5U C33A — higher, 0.737
- C5U A43G A69C — higher, 0.72
- C5U U35C — higher, 0.811
- C5U U7C U13G A36C C46U — higher, 0.757
- C5U U28C A45C — higher, 0.672
- C5U C11A A20C C22G C30U C31G — lower, ≤ 0.5
- C5U C24U C33U G44C G68A — lower, ≤ 0.5
- C5U U32C — higher, 0.892
- G6A A14G A45G — higher, 0.797
- C5U U7C C31A G39A — lower, ≤ 0.5
- C5U C22A C31U G68C — lower, ≤ 0.5
- G6A A40U — higher, 0.823
- C5U U16G A20C A21G C30U — lower, ≤ 0.5
- C5U U28A A65U — lower, 0.553
- C5U G23A U54C — lower, ≤ 0.5
- C5U U13C U35G C49U — higher, 0.608
- C5U C31A A45C — higher, 0.681
- C5U G58C U59C A70G — lower, ≤ 0.5
- C5U C11U C24U G44C — lower, ≤ 0.5
- C5U G39C C46U C49U G56A G68C — higher, 0.669
- C5U U35G A45U A57C — lower, ≤ 0.5
- C5U G23C U32C A42G U54A — lower, ≤ 0.5
- C5U U35G U47A G48A — lower, ≤ 0.5
- C5U C29A C31A U54A — lower, ≤ 0.5
- C5U U28G C62U A65G — lower, ≤ 0.5
- C5U A37G — higher, 0.795
- C5U U13G C33A A37C A70G — lower, ≤ 0.5
- C5U U28A C30G — lower, ≤ 0.5
- G6A A20G C30G U35A G50A A65C — lower, 0.517
- C5U C46A C55G C66U A69U — lower, ≤ 0.5
- C5U C33U A45G C61U — lower, ≤ 0.5
- C5U G41C — higher, 0.91
- C5U G6A A65U C66U A70G — lower, ≤ 0.5
- C5U U13C C24G U26C A37G U54G C61G — higher, 0.575
- C5U G12A G48A — higher, 1.18
- C5U G6C A21U U35C G39A — lower, ≤ 0.5
- C5U C49A C60G — higher, 0.754
- C5U C27U A45U C60G — lower, ≤ 0.5
- C5U G17A A40U A42C C49A G56A — lower, ≤ 0.5
- C5U C61A — higher, 0.612
- C5U C22G C29G A69U — lower, ≤ 0.5
- C5U C22U C30G C55U — lower, ≤ 0.5
- C5U G25C A36C A40U — lower, ≤ 0.5
- C5U U16C A40G A43G G63C A69G — lower, ≤ 0.5
- C5U C22U C27G A65U — lower, ≤ 0.5
- G6A A45G A70U — higher, 0.775
- C5U U8C A21G A42U G58A — higher, 0.726
- C5U U19G U53A — lower, 0.529
- G6A A20C A36C U47A G48C U54G A65C — lower, ≤ 0.5
- C5U C27A C61U — higher, 0.589
- C5U U7C C30A A42C — higher, 0.583
- C5U G25A A45G G50C A69C — lower, ≤ 0.5
- G6A A21G C33G A57U C62U — lower, ≤ 0.5
- C5U C24U A36G C46A U47C C55A G67A — lower, ≤ 0.5
- C5U G39C — higher, 0.769
- C5U G23A A69U — lower, ≤ 0.5
- C5U G39A U53A — lower, ≤ 0.5
- G6A A14G C66A — lower, ≤ 0.5
- C5U C24U A36G — higher, 0.791
- C5U C22U G52A U53C U59G C61G C62U — lower, ≤ 0.5
